Test results reported in ChEMBL document CHEMBL1129669, “Discovery of 1,5-benzodiazepines with peripheral cholecystokinin (CCK-A) receptor agonist activity. 1. Optimization of the agonist "trigger"” (J Med Chem, 1996).
Active and inactive are the calls of the source. No cut-off for these calls is given here.

Key:
[1] = molecular target: T1, Gastrin/cholecystokinin type B receptor (Homo sapiens, UniProt P32239); assay: Concentration required to displace [125I]Bolton-Hunter CCK-8 from human Cholecystokinin type B receptor expressed in CHO-K1 cells; type: cell-based
T1 sequence (P32239 whole entry): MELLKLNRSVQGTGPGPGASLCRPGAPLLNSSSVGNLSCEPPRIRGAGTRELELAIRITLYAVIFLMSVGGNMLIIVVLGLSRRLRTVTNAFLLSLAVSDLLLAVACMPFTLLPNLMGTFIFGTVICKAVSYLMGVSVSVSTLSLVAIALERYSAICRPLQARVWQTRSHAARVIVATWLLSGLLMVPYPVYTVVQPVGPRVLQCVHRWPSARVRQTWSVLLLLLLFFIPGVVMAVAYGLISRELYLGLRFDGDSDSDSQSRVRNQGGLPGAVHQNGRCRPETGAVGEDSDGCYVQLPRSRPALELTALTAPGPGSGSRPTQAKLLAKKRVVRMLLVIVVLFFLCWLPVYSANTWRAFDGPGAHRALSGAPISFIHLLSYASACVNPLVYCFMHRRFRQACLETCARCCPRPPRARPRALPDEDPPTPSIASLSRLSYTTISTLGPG

[2] = molecular target: T2, Cholecystokinin receptor type A (Homo sapiens, UniProt P32238); assay: Concentration required to displace [125I]Bolton-Hunter CCK-8 from human Cholecystokinin type A receptor stably expressed in CHO-K1 cells; type: cell-based
T2 sequence (P32238 whole entry): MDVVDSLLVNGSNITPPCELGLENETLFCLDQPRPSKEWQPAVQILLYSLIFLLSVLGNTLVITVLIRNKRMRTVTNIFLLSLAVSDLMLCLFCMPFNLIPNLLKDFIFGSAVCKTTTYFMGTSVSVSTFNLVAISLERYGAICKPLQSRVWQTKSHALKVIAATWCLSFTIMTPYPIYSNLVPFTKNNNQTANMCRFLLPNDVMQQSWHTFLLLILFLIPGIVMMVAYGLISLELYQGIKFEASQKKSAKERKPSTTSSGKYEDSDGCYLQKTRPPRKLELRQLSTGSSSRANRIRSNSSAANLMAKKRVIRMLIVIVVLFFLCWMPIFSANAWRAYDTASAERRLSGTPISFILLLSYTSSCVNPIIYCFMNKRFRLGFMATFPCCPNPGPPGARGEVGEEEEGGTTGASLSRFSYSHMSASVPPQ

[3] = species on record: Cavia porcellus; assay: (§1) Percent contraction of the guinea pig gall bladder uM; type: functional; set-up: concentration or dose not given beside the values
Procedure, shortened: (§2)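 Isolated guinea pig gallbladder incubated with ligand at 37 °C, 30 µM for 30 min or 1 µM for 60 min. Contraction expressed as percent of the contraction induced by 1 µM CCK-8.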

[4] = species on record: Cavia porcellus; assay: Antagonist affinity (pKB) against contraction of guinea pig gall bladder measured at a dose 30 uM; type: functional
[5] = species on record: Cavia porcellus; assay: Percent contraction of the guinea pig gall bladder uM; Inactive; type: functional; procedure, shortened: as §2
[6] = species on record: Rattus norvegicus; assay: Anorectic potency in rats conditioned to a palatable liquid diet and fasted for 2 hours; type: functional
[7] = system: Rattus norvegicus; assay: Maximal response of the rat to anorectic potency 30 min after intraperitoneal administration (0.5 uM/Kg); type: functional
[8] = species on record: Cavia porcellus; assay: Guinea pig gall bladder contraction by the compound at concentration 30 uM in the absence of MK329; type: functional; procedure, shortened: as §2
[9] = species on record: Cavia porcellus; assay: Guinea pig gall bladder contraction by the compound at concentration 30 uM in the presence of MK329; type: functional
Procedure, shortened: (§3)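 Isolated guinea pig gallbladder contraction induced by test ligand (30 µM screen), then reversed with MK-329 at 1 µM to confirm a CCK-A receptor-mediated response.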

[10] = species on record: Cavia porcellus; assay: Percentage reversal of isolated guinea pig gall bladder contraction by the compound; type: functional; procedure, shortened: as §3
[11] = system: Rattus norvegicus; assay: Maximal response of the rat to anorectic potency 30 min after intraperitoneal administration (1 uM/Kg); type: functional
[12] = species on record: Cavia porcellus; assay: as §1; type: functional; procedure, shortened: as §2
[13] = species on record: Cavia porcellus; assay: Guinea pig gall bladder contraction by the compound at concentration 1 uM in the absence of MK329; type: functional; procedure, shortened: as §2
[14] = species on record: Cavia porcellus; assay: Guinea pig gall bladder contraction by the compound at concentration 1 uM in the presence of MK329; type: functional

CC(C)N(C(=O)CN1C(=O)C(NC(=O)Nc2ccccc2)C(=O)N(c2ccccc2)c2ccccc21)c1ccc(C(=O)O)cc1 (configuration not stated)
IC50 [1]: 39.8 nM | IC50 [2]: 2510 nM | Activity [3]: 10% | pKB [4]: 6.14

CCOC(=O)CN(C(=O)CN1C(=O)C(NC(=O)Nc2ccccc2)C(=O)N(c2ccccc2)c2ccccc21)c1ccccc1 (configuration not stated)
Activity [3]: 16%

CC(C)N(Cc1ccccc1)C(=O)CN1C(=O)C(NC(=O)Nc2ccccc2)C(=O)N(c2ccccc2)c2ccccc21 (configuration not stated)
Activity [3]: 34%

CN(C(=O)CN1C(=O)C(NC(=O)Nc2ccccc2)C(=O)N(c2ccccc2)c2ccccc21)c1ccccc1 (configuration not stated)
Activity [5]: inactive | pKB [4]: 6.27

CSCC[C@H](NC(=O)[C@H](Cc1ccc(OS(=O)(=O)O)cc1)NC(=O)[C@@H](N)CC(=O)O)C(=O)NCC(=O)N[C@@H](Cc1c[nH]c2ccccc12)C(=O)N[C@@H](CCSC)C(=O)N[C@@H](CC(=O)O)C(=O)N[C@@H](Cc1ccccc1)C(N)=O [SINCALIDE]
ED50 [6]: 0.03 µmol/kg | Max response [7]: 96%

CCCN(C(=O)CN1C(=O)C(NC(=O)Nc2ccccc2)C(=O)N(c2ccccc2)c2ccccc21)c1ccccc1 (configuration not stated)
Activity [3]: 50%

O=C(CN1C(=O)C(NC(=O)Nc2ccccc2)C(=O)N(c2ccccc2)c2ccccc21)Nc1ccccc1 (configuration not stated)
Activity [5]: inactive | pKB [4]: 6.33

CC(C)N(C(=O)CN1C(=O)C(NC(=O)Nc2ccccc2)C(=O)N(c2ccccc2)c2ccccc21)c1ccc(O)cc1 (configuration not stated)
IC50 [1]: 15.8 nM | IC50 [2]: 39.8 nM | GPGB tension [8]: 2.25 g | GPGB tension [9]: 0 g | Activity [3]: 81% | Reversal [10]: 100% | ED50 [6]: 0.05 µmol/kg | Max response [11]: 74%

CCN(C(=O)CN1C(=O)C(NC(=O)Nc2ccccc2)C(=O)N(c2ccccc2)c2ccccc21)c1ccccc1 (configuration not stated)
Activity [3]: 66%

COc1ccc(N(C(=O)CN2C(=O)C(NC(=O)Nc3ccccc3)C(=O)N(c3ccccc3)c3ccccc32)C(C)C)cc1 (configuration not stated)
IC50 [1]: 50.1 nM | IC50 [2]: 79.4 nM | GPGB tension [8]: 2.88 g | GPGB tension [9]: 0.2 g | Activity [12]: 82% | Activity [3]: 93% | Reversal [10]: 107% | ED50 [6]: 0.07 µmol/kg | Max response [11]: 62%

CC(C)N(C(=O)CN1C(=O)C(NC(=O)Nc2ccccc2)C(=O)N(c2ccccc2)c2ccccc21)C(C)C (configuration not stated)
Activity [3]: 21%

N#CCCN(C(=O)CN1C(=O)C(NC(=O)Nc2ccccc2)C(=O)N(c2ccccc2)c2ccccc21)c1ccccc1 (configuration not stated)
Activity [3]: 32%

CC(C)N(C(=O)CN1C(=O)C(NC(=O)Nc2ccccc2)C(=O)N(c2ccccc2)c2ccccc21)c1ccc(N(C)C)cc1.O=C(O)C(F)(F)F (configuration not stated)
IC50 [1]: 251 nM | IC50 [2]: 63.1 nM | GPGB tension [13]: 2.55 g | GPGB tension [14]: 0.01 g | Activity [12]: 46% | Activity [3]: 75% | Reversal [10]: 100% | ED50 [6]: 0.09 µmol/kg | Max response [11]: 54%

CCN(CC)C(=O)CN1C(=O)C(NC(=O)Nc2ccccc2)C(=O)N(c2ccccc2)c2ccccc21 (configuration not stated)
Activity [3]: 38%

CC(C)N(C(=O)CN1C(=O)C(NC(=O)Nc2ccccc2)C(=O)N(c2ccccc2)c2ccccc21)c1ccc(N2CCOCC2)cc1 (configuration not stated)
IC50 [1]: 158 nM | GPGB tension [13]: 1.88 g | GPGB tension [14]: 0.43 g | Activity [12]: 74% | Reversal [10]: 123% | ED50 [6]: 0.2 µmol/kg | Max response [11]: 26%

CCCCN(C(=O)CN1C(=O)C(NC(=O)Nc2ccccc2)C(=O)N(c2ccccc2)c2ccccc21)c1ccccc1 (configuration not stated)
Activity [3]: 27%

NCCN(C(=O)CN1C(=O)C(NC(=O)Nc2ccccc2)C(=O)N(c2ccccc2)c2ccccc21)c1ccccc1 (configuration not stated)
Activity [3]: 7% | pKB [4]: 5.88

O=C(Nc1ccccc1)NC1C(=O)N(CC(=O)N(c2ccccc2)C2CCCCC2)c2ccccc2N(c2ccccc2)C1=O (configuration not stated)
Activity [3]: 26%

CC(C)N(C(=O)CN1C(=O)C(NC(=O)Nc2ccccc2)C(=O)N(c2ccccc2)c2ccccc21)c1ccc(F)cc1 (configuration not stated)
IC50 [1]: 31.6 nM | IC50 [2]: 100 nM | GPGB tension [13]: 2.14 g | GPGB tension [14]: 0.34 g | Activity [12]: 53% | Reversal [10]: 116% | ED50 [6]: 0.2 µmol/kg | Max response [11]: 56%

O=C(Nc1ccccc1)NC1C(=O)N(CC(=O)N(c2ccccc2)c2ccccc2)c2ccccc2N(c2ccccc2)C1=O (configuration not stated)
Activity [3]: 43%

O=C(O)CN(C(=O)CN1C(=O)C(NC(=O)Nc2ccccc2)C(=O)N(c2ccccc2)c2ccccc21)c1ccccc1 (configuration not stated)
Activity [5]: inactive | pKB [4]: 6.33

O=C(Nc1ccccc1)NC1C(=O)N(CC(=O)N(CCNC(=O)OCc2ccccc2)c2ccccc2)c2ccccc2N(c2ccccc2)C1=O (configuration not stated)
Activity [5]: inactive

CC(C)N(C(=O)CN1C(=O)C(NC(=O)Nc2ccccc2)C(=O)N(c2ccccc2)c2ccccc21)c1ccccc1 (configuration not stated)
GPGB tension [8]: 2.53 g | GPGB tension [9]: 0.43 g | Activity [3]: 86% | Reversal [10]: 117% | ED50 [6]: 0.95 µmol/kg | Max response [11]: 48%
